From ChEMBL document CHEMBL1123829, “Resolved cis-10-hydroxy-4-n-propyl-1,2,3,4,4a,5,6,10b- octahydrobenzo[f]quinoline : central serotonin stimulating properties” (1987)
The source made the active and inactive calls. The calls are words filed in the database; no cut-off is given here.

Key:
Rattus norvegicus [1] = experiment: Compound was tested for 5-HTP accumulation in limbic system(brain) of reserpinized rat; A partial agonistic response at a dose of 12.5 uM/kg; format: functional, organism-based; details: filed as partial agonist
Rattus norvegicus [2] = experiment: Compound was tested for Dopa accumulation in corpus striatum(brain) of reserpinized rat; A partial agonistic response at a dose of 25 uM/kg; format: functional, organism-based; details: filed as partial agonist
Rattus norvegicus [3] = experiment: Compound was tested for Dopa accumulation in hemispheres (brain) of reserpinized rat; A partial agonistic response at a dose of 50 uM/kg; format: functional, organism-based; details: filed as partial agonist
Rattus norvegicus [4] = experiment: Compound was tested for Dopa accumulation in limbic system(brain) of reserpinized rat; A partial agonistic response at a dose of 12.5 uM/kg; format: functional, organism-based; details: filed as partial agonist
Rattus norvegicus [5] = experiment: Compound was tested for 5-HTP accumulation in corpus striatum(brain) of reserpinized rat; A partial agonistic response at a dose of 25 uM/kg; format: functional, organism-based; details: filed as partial agonist
Rattus norvegicus [6] = experiment: Compound was tested for 5-HTP accumulation in hemispheres (brain) of reserpinized rat; A partial agonistic response at a dose of 50 uM/kg; format: functional, organism-based; details: filed as partial agonist
Rattus norvegicus [7] = species: Rattus norvegicus; experiment: Compound was tested for Dopa accumulation in corpus striatum(brain) of reserpinized rat; I = Inactive; format: functional, organism-based
Rattus norvegicus [8] = species: Rattus norvegicus; experiment: Compound was tested for Dopa accumulation in hemispheres (brain) of reserpinized rat; I = Inactive; format: functional, organism-based
Rattus norvegicus [9] = species: Rattus norvegicus; experiment: Compound was tested for Dopa accumulation in limbic system(brain) of reserpinized rat; I = Inactive; format: functional, organism-based
Rattus norvegicus [10] = species: Rattus norvegicus; experiment: Compound was tested for 5-HTP accumulation in limbic system(brain) of reserpinized rat.; format: functional
Procedure, shortened: (§1)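 Male Sprague-Dawley rats (200–300 g), pretreated with reserpine in glacial acetic acid/5.5% glucose. Compounds were given sc in saline at neutral pH. 5-HTP in striatum, limbic system or hemispheres was measured by HPLC with electrochemical detection. Dose-response curves used 4–6 dose levels per substance and region, with 95% confidence limits by modified probit analysis.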

Rattus norvegicus [11] = species: Rattus norvegicus; experiment: Compound was tested for 5-HTP accumulation in corpus striatum(brain) of reserpinized rat.; format: functional; procedure, shortened: as §1
Rattus norvegicus [12] = species: Rattus norvegicus; experiment: Compound was tested for 5-HTP accumulation in hemispheres (brain) of reserpinized rat; I = Inactive; format: functional; procedure, shortened: as §1
Rattus norvegicus [13] = species: Rattus norvegicus; experiment: Compound was tested for 5-HTP accumulation in corpus striatum(brain) of reserpinized rat; format: functional; procedure, shortened: as §1
Rattus norvegicus [14] = species: Rattus norvegicus; experiment: Compound was tested for 5-HTP accumulation in hemispheres (brain) of reserpinized rat; format: functional; procedure, shortened: as §1
Rattus norvegicus [15] = species: Rattus norvegicus; experiment: Compound was tested for 5-HTP accumulation in limbic system(brain) of reserpinized rat; format: functional; procedure, shortened: as §1
Rattus norvegicus [16] = species: Rattus norvegicus; experiment: Compound was tested for 5-HTP accumulation in corpus striatum (brain) of reserpinized rat.; format: functional; procedure, shortened: as §1
Rattus norvegicus [17] = species: Rattus norvegicus; experiment: Compound was tested for Dopa accumulation in limbic system (brain) of reserpinized rat; I = Inactive; format: functional, organism-based
Rattus norvegicus [18] = species: Rattus norvegicus; experiment: Compound was tested for 5-HTP accumulation in hemispheres (brain) of reserpinized rat.; format: functional; procedure, shortened: as §1
Rattus norvegicus [19] = species: Rattus norvegicus; experiment: Compound was tested for 5-HTP accumulation in limbic system (brain) of reserpinized rat.; format: functional; procedure, shortened: as §1

Compound: CCCN1CCCC2c3c(O)cccc3CCC21 (centres undefined)
- ED50 (Rattus norvegicus [1]): Partial agonist
- ED50 (Rattus norvegicus [2]): Partial agonist
- ED50 (Rattus norvegicus [3]): Partial agonist
- ED50 (Rattus norvegicus [4]): Partial agonist
- ED50 (Rattus norvegicus [5]): Partial agonist
- ED50 (Rattus norvegicus [6]): Partial agonist

Compound: CCCN1CCCC2c3c(O)cccc3CCC21 (stereo in doubt) [listing 1 of 2 here]
- ED50 (Rattus norvegicus [7]): inactive
- ED50 (Rattus norvegicus [8]): inactive
- ED50 (Rattus norvegicus [9]): inactive

Compound: CCCN1CCCC2c3c(O)cccc3CCC21 (stereo in doubt; 4) [listing 1 of 2 here]
- ED50 (Rattus norvegicus [7]): inactive
- ED50 (Rattus norvegicus [8]): inactive
- ED50 (Rattus norvegicus [9]): inactive

Compound: CCCN1CCCC2c3c(O)cccc3CCC21 (stereo in doubt; 4) [listing 2 of 2 here]
- ED50 (Rattus norvegicus [10]): 3.4 µmol/kg
- ED50 (Rattus norvegicus [11]): 3.4 µmol/kg
- ED50 (Rattus norvegicus [12]): 4.5 µmol/kg

Compound: CCCN1CCCC2c3c(O)cccc3CCC21 (stereo in doubt) [listing 2 of 2 here]
- ED50 (Rattus norvegicus [13]): 3.63 µmol/kg
- ED50 (Rattus norvegicus [14]): 3.47 µmol/kg
- ED50 (Rattus norvegicus [15]): 2.57 µmol/kg

Compound: CCCN(CCC)[C@@H]1CCc2cccc(O)c2[C@@H]1C
- ED50 (Rattus norvegicus [7]): inactive
- ED50 (Rattus norvegicus [8]): inactive
- ED50 (Rattus norvegicus [16]): 0.04 µmol/kg
- ED50 (Rattus norvegicus [17]): inactive
- ED50 (Rattus norvegicus [18]): 0.09 µmol/kg
- ED50 (Rattus norvegicus [19]): 0.09 µmol/kg
